Substrate in data set [1]: CC(=O)OCC1=C(C(=O)O)N2C(=O)[C@@H](NC(=O)Cc3cccs3)[C@H]2SC1
As to the kind of experiment: (§1) Activity of Salmonella enterica serotype Westhampton beta-lactamase CTX-M-53. To be noted: Salmonella enterica subsp. enterica serovar Westhampton. The gist of the method: (§2)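 CTX-M-53 was purified from E. coli DH5 carrying recombinant pCTX-M-53, grown in brain heart infusion with cefotaxime 2 µg/ml for 18 h at 37°C. Cells were sonicated in 20 mM MES-NaOH pH 6.0, and nucleic acids removed with spermine. The enzyme was purified by SP Sepharose ion exchange and Superose 12 gel filtration. Km and kcat were measured by computerized microacidimetry, three determinations each.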

Substrate in data set [2]: CC(C)(O/N=C(\C(=O)N[C@@H]1C(=O)N2C(C(=O)[O-])=C(C[n+]3ccccc3)CS[C@H]12)c1csc(N)n1)C(=O)O
The description is as §1. As to conditions: Salmonella enterica subsp. enterica serovar Westhampton. An outline of the steps:
as §2

Substrate in data set [3]: CC1(C)S[C@@H]2[C@H](NC(=O)Cc3ccccc3)C(=O)N2[C@H]1C(=O)O
The description is as §1. As to conditions: Salmonella enterica subsp. enterica serovar Westhampton. The gist of the method:
as §2

Substrate in data set [4]: CC1(C)S[C@@H]2[C@H](NC(=O)[C@H](C(=O)O)c3ccsc3)C(=O)N2[C@H]1C(=O)O
The data set is described as §1. To be noted: Salmonella enterica subsp. enterica serovar Westhampton. The gist of the method: as §2

Substrate in data set [5]: CC1(C)S[C@@H]2[C@H](NC(=O)[C@H](N)c3ccc(O)cc3)C(=O)N2[C@H]1C(=O)O
The data set is described as §1. To be noted: Salmonella enterica subsp. enterica serovar Westhampton. The gist of the method: as §2

Substrate in data set [6]: CCN1CCN(C(=O)N[C@@H](C(=O)N[C@@H]2C(=O)N3[C@@H]2SC(C)(C)[C@@H]3C(=O)O)c2ccccc2)C(=O)C1=O
Described as §1. To be noted: Salmonella enterica subsp. enterica serovar Westhampton. An outline of the steps:
as §2

Substrate in data set [7]: CO/N=C(\C(=O)N[C@@H]1C(=O)N2C(C(=O)O)=C(COC(C)=O)CS[C@H]12)c1csc(N)n1
Described as §1. As to conditions: Salmonella enterica subsp. enterica serovar Westhampton. An outline of the steps:
as §2

Substrate in data set [8]: CO/N=C(\C(=O)N[C@@H]1C(=O)N2C(C(=O)O)=C(COC(N)=O)CS[C@H]12)c1ccco1
The data set is described as §1. As to conditions: Salmonella enterica subsp. enterica serovar Westhampton. The gist of the method:
as §2

Substrate in data set [9]: CO/N=C(\C(=O)N[C@@H]1C(=O)N2C(C(=O)[O-])=C(C[n+]3cccc4c3CCC4)CS[C@H]12)c1csc(N)n1
The data set is described as §1. To be noted: Salmonella enterica subsp. enterica serovar Westhampton. The gist of the method:
as §2

Substrate in data set [10]: C[C@H]1[C@H](NC(=O)/C(=N\OC(C)(C)C(=O)O)c2csc(N)n2)C(=O)N1S(=O)(=O)O
The description is as §1. As to conditions: Salmonella enterica subsp. enterica serovar Westhampton. The gist of the method: as §2

Substrate in data set [11]: CC(=O)OCC1=C(C(=O)O)N2C(=O)[C@@H](NC(=O)Cc3cccs3)[C@H]2SC1
Description: (§3) Ratio of Kcat/Km for Salmonella enterica serotype Westhampton beta-lactamase CTX-M-53. As to conditions: Salmonella enterica subsp. enterica serovar Westhampton. An outline of the steps:
as §2

Substrate in data set [12]: CC(C)(O/N=C(\C(=O)N[C@@H]1C(=O)N2C(C(=O)[O-])=C(C[n+]3ccccc3)CS[C@H]12)c1csc(N)n1)C(=O)O
The description is as §3. To be noted: Salmonella enterica subsp. enterica serovar Westhampton. The gist of the method:
as §2

Substrate in data set [13]: CC1(C)S[C@@H]2[C@H](NC(=O)Cc3ccccc3)C(=O)N2[C@H]1C(=O)O
The data set is described as §3. To be noted: Salmonella enterica subsp. enterica serovar Westhampton. The gist of the method:
as §2

Substrate in data set [14]: CC1(C)S[C@@H]2[C@H](NC(=O)[C@H](C(=O)O)c3ccsc3)C(=O)N2[C@H]1C(=O)O
The data set is described as §3. As to conditions: Salmonella enterica subsp. enterica serovar Westhampton. An outline of the steps:
as §2

Substrate in data set [15]: CC1(C)S[C@@H]2[C@H](NC(=O)[C@H](N)c3ccc(O)cc3)C(=O)N2[C@H]1C(=O)O
Described as §3. As to conditions: Salmonella enterica subsp. enterica serovar Westhampton. An outline of the steps:
as §2

Substrate in data set [16]: CCN1CCN(C(=O)N[C@@H](C(=O)N[C@@H]2C(=O)N3[C@@H]2SC(C)(C)[C@@H]3C(=O)O)c2ccccc2)C(=O)C1=O
The description is as §3. As to conditions: Salmonella enterica subsp. enterica serovar Westhampton. The gist of the method:
as §2

Substrate in data set [17]: CO/N=C(\C(=O)N[C@@H]1C(=O)N2C(C(=O)O)=C(COC(C)=O)CS[C@H]12)c1csc(N)n1
Described as §3. To be noted: Salmonella enterica subsp. enterica serovar Westhampton. An outline of the steps:
as §2

Substrate in data set [18]: CO/N=C(\C(=O)N[C@@H]1C(=O)N2C(C(=O)O)=C(COC(N)=O)CS[C@H]12)c1ccco1
Described as §3. As to conditions: Salmonella enterica subsp. enterica serovar Westhampton. The gist of the method:
as §2

Substrate in data set [19]: CO/N=C(\C(=O)N[C@@H]1C(=O)N2C(C(=O)[O-])=C(C[n+]3cccc4c3CCC4)CS[C@H]12)c1csc(N)n1
The data set is described as §3. To be noted: Salmonella enterica subsp. enterica serovar Westhampton. The gist of the method:
as §2

Substrate in data set [20]: C[C@H]1[C@H](NC(=O)/C(=N\OC(C)(C)C(=O)O)c2csc(N)n2)C(=O)N1S(=O)(=O)O
Described as §3. To be noted: Salmonella enterica subsp. enterica serovar Westhampton. An outline of the steps:
as §2

Substrate in data set [21]: C[C@H]1[C@H](NC(=O)/C(=N\OC(C)(C)C(=O)O)c2csc(N)n2)C(=O)N1S(=O)(=O)O
As to conditions: Escherichia coli.

Substrate in data set [22]: CC(C)(O/N=C(\C(=O)N[C@@H]1C(=O)N2C(C(=O)[O-])=C(C[n+]3ccccc3)CS[C@H]12)c1csc(N)n1)C(=O)O
As to conditions: Escherichia coli.

Substrate in data set [23]: C[C@H]1[C@H](NC(=O)/C(=N\OC(C)(C)C(=O)O)c2csc(N)n2)C(=O)N1S(=O)(=O)O
To be noted: Escherichia coli. This is another data set of the same source.

Substrate in data set [24]: CC(C)(O/N=C(\C(=O)N[C@@H]1C(=O)N2C(C(=O)[O-])=C(C[n+]3ccccc3)CS[C@H]12)c1csc(N)n1)C(=O)O
As to conditions: Escherichia coli. This is another data set of the same source.

The text below walks through data of ChEMBL document CHEMBL1649429, “Novel plasmid-encoded ceftazidime-hydrolyzing CTX-M-53 extended-spectrum beta-lactamase from Salmonella enterica serotypes Westhampton and Senftenberg” (Antimicrob Agents Chemother, 2009).

B1: Extended-spectrum beta-lactamase CTX-M-53 (Salmonella enterica subsp. enterica serovar Westhampton), Q2XPY6 (protein)
chain: MVKKSLRQFTLMATATVTLLLGSVPLYAQTVDVQQKLAELEQQSGGRLGVALINTADNSQILYRADERFAMCSTSKVMAVAAVLKKSESEPNLLNQRVEIKKSDLVNYNPIAEKHVNGTMSLAELSAAALQYSDNVAMNKLIAHVGGPASVTAFARQLGDETFRLDRTEPTLNTAIPGDPRDTTSPRAMAQTLRNLTLGKALGDSQRAQLVTWMKGNTTGAASIQAGLPASWVVGDKTGSGGYGTTNDIAVIWPKDRAPLILVIYFTQPQPKAESRRDVLASAAKIVTDGL
On to B1, for which the Km came out at 122 µM in data set [1]; 174 µM in data set [2]; 10 µM in data set [3]; 18 µM in [4]; 40 µM in [5]; 12 µM in [6]. Further, the Km in [7] stood at 180 µM; in data set [8] it was 80 µM; in data set [9] it was 125 µM; in [10] it was 14 µM. Besides, the kcat in data set [1] was found to be 2000 s⁻¹; in data set [2] it was 14 s⁻¹; in data set [3], 135 s⁻¹; in data set [4], 10 s⁻¹; in data set [5], 85 s⁻¹; in data set [6] it was 90 s⁻¹. In addition, the kcat in data set [7] was found to be 585 s⁻¹; in [8] it was 292 s⁻¹; in data set [9], 710 s⁻¹; in data set [10], 4 s⁻¹. Also, the kcat/Km came to 1.64e+07 M⁻¹ s⁻¹ in data set [11]; 100000 M⁻¹ s⁻¹ in [12]; 1.35e+07 M⁻¹ s⁻¹ in data set [13]; 500000 M⁻¹ s⁻¹ in [14]; 2.1e+06 M⁻¹ s⁻¹ in data set [15]; 7.5e+06 M⁻¹ s⁻¹ in data set [16]. Also, the kcat/Km in data set [17] was 3.2e+06 M⁻¹ s⁻¹; in data set [18], 3.6e+06 M⁻¹ s⁻¹; in [19] it was 5.7e+06 M⁻¹ s⁻¹; in data set [20], 300000 M⁻¹ s⁻¹.

B2: Beta-lactamase CTX-M-16 (Escherichia coli), Q939N4 (protein)
chain: MVTKRVQRMMFAAAACIPLLLGSAPLYAQTSAVQQKLAALEKSSGGRLGVALIDTADNTQVLYRGDERFPMCSTSKVMAAAAVLKQSETQKQLLNQPVEIKPADLVNYNPIAEKHVNGTMTLAELSAAALQYSDNTAMNKLIAQLGGPGGVTAFARAIGDETFRLDRTEPTLNTAIPGDPRDTTTPRAMAQTLRQLTLGHALGETQRAQLVTWLKGNTTGAASIRAGLPTSWTAGDKTGSGGYGTTNDIAVIWPQGRAPLVLVTYFTQPQQNAESRRDVLASAARIIAEGL
In the case of B2, the Km in data set [21] was found to be 17 µM. Moreover, the kcat/Km in data set [22] was determined as 0.04 s⁻¹.

B3: Beta-lactamase CTX-M-27 (Escherichia coli), Q840M4 (protein)
chain: MVTKRVQRMMFAAAACIPLLLGSAPLYAQTSAVQQKLAALEKSSGGRLGVALIDTADNTQVLYRGDERFPMCSTSKVMAAAAVLKQSETQKQLLNQPVEIKPADLVNYNPIAEKHVNGTMTLAELSAAALQYSDNTAMNKLIAQLGGPGGVTAFARAIGDETFRLDRTEPTLNTAIPGDPRDTTTPRAMAQTLRQLTLGHALGETQRAQLVTWLKGNTTGAASIRAGLPTSWTVGDKTGSGGYGTTNDIAVIWPQGRAPLVLVTYFTQPQQNAESRRDVLASAARIIAEGL
Take B3: the Km in data set [23] worked out at 17 µM. The kcat/Km in data set [24] amounted to 0.01 s⁻¹.
